Measured values from ChEMBL document CHEMBL1127055, “Pyrrolo[1,2-a]benzimidazole-based aziridinyl quinones. A new class of DNA cleaving agent exhibiting G and A base specificity” (1993).

Columns and labels:
Assay type in all cases: functional, Homo sapiens
SK-MEL-2 = experiment: Tested for cytotoxic activity against melanoma SK-MEL-2 cell line
In short: (§1)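 Screened in a panel of 60 human cancer cell lines. The read-out was LC50, the concentration needed for 50% cell kill. Values were reported as log LC50 in a mean graph and plotted against the log of the panel mean LC50.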

XF498 = experiment: Tested for cytotoxic activity against CNS cancer XF498 cell line; in short: as §1
HT-29 = experiment: Tested for cytotoxic activity against colon cancer HT-29 cell line; in short: as §1
CAKI-1 = experiment: Tested for cytotoxic activity against renal cancer CAKI-1 cell line; in short: as §1
KM12 = experiment: Tested for cytotoxic activity against colon cancer KM-12 cell line; in short: as §1
NCI-H226 = experiment: Tested for cytotoxic activity against non-small cell lung cancer NCI-H226 cell line; in short: as §1
SK-MEL-5 = experiment: Tested for cytotoxic activity against melanoma SK-MEL-5 cell line; in short: as §1
COLO 205 = experiment: Tested for cytotoxic activity against colon cancer COLO 205 cell line; in short: as §1
MOLT-4 = experiment: Tested for cytotoxic activity against leukemia MOLT-4 cell line; in short: as §1
HOP-18 = experiment: Tested for cytotoxic activity against non-small cell lung cancer HOP-18 cell line; in short: as §1
U-251 = experiment: Tested for cytotoxic activity against CNS cancer U251 cell line; in short: as §1
SF-268 = experiment: Tested for cytotoxic activity against CNS cancer […] cell line; in short: as §1
M19-MEL = experiment: Tested for cytotoxic activity against melanoma M19-MEL cell line; in short: as §1
UO-31 = experiment: Tested for cytotoxic activity against renal cancer UO-31 cell line; in short: as §1
IGROV-1 = experiment: Tested for cytotoxic activity against ovarian cancer IGROVI cell line; in short: as §1
HOP-92 = experiment: Tested for cytotoxic activity against non-small cell lung cancer HOP92 cell line; in short: as §1
OVCAR-4 = experiment: Tested for cytotoxic activity against ovarian cancer OVCAR-4 cell line; in short: as §1
LOX IMVI = experiment: Tested for cytotoxic activity against melanoma […] cell line; in short: as §1
DLD-1 = experiment: Tested for cytotoxic activity against colon cancer DLD-1 cell line; in short: as §1
NCI-H522 = experiment: Tested for cytotoxic activity against non-small cell lung cancer NCI-H522 cell line; in short: as §1
OVCAR-3 = experiment: Tested for cytotoxic activity against ovarian cancer OVCAR -3 cell line; in short: as §1
TK-10 = experiment: Tested for cytotoxic activity against renal cancer TK-10 cell line; in short: as §1
UACC-257 = experiment: Tested for cytotoxic activity against melanoma UACC-257 cell line; in short: as §1
A549 = experiment: Tested for cytotoxic activity against non-small cell lung cancer A549/ATCC cell line; in short: as §1
OVCAR-8 = experiment: Tested for cytotoxic activity against ovarian cancer OVCAR-8 cell line; in short: as §1
NCI-H322M = experiment: Tested for cytotoxic activity against non-small cell lung cancer NCI-H322M cell line; in short: as §1
CCRF-CEM = experiment: Tested for cytotoxic activity against leukemia CCRF-CEM cell line; in short: as §1
LXFL 529 = experiment: Tested for cytotoxic activity against non-small cell lung cancer LXFL-529L cell line; in short: as §1
SF-295 = experiment: Tested for cytotoxic activity against CNS cancer SF-295 cell line; in short: as §1
SF-539 = experiment: Tested for cytotoxic activity against CNS cancer […] cell line; in short: as §1
Malme-3M = experiment: Tested for cytotoxic activity against melanoma MALME-3M cell line; in short: as §1
SNB-75 = experiment: Tested for cytotoxic activity against CNS cancer SNB-75 cell line; in short: as §1
HOP-62 = experiment: Tested for cytotoxic activity against non-small cell lung cancer HOP-62 cell line; in short: as §1
DMS-114 = experiment: Tested for cytotoxic activity against small cell lung cancer DMS114 cell line; in short: as §1
RXF 393 = experiment: Tested for cytotoxic activity against renal cancer RXF-393 cell line; in short: as §1
M14 = experiment: Tested for cytotoxic activity against melanoma M14 cell line; in short: as §1
ACHN = experiment: Tested for cytotoxic activity against renal cancer ACHN cell line; in short: as §1
NCI-H23 = experiment: Tested for cytotoxic activity against non-small cell lung cancer NCI-H23 cell line; in short: as §1
SK-OV-3 = experiment: Tested for cytotoxic activity against ovarian cancer SK-OV-3 cell line; in short: as §1
SNB-19 = experiment: Tested for cytotoxic activity against CNS cancer SNB-19 cell line; in short: as §1
SN12C = experiment: Tested for cytotoxic activity against renal cancer SN12C cell line; in short: as §1
SK-MEL-28 = experiment: Tested for cytotoxic activity against melanoma SK-MEL-28; in short: as §1
EKVX = experiment: Tested for cytotoxic activity against non-small cell lung cancer […] cell line; in short: as §1
K562 = experiment: Tested for cytotoxic activity against leukemia K-562 cell line; in short: as §1
SW-620 = experiment: Tested for cytotoxic activity against colon cancer SW-620 cell line; in short: as §1
KM-20L2 = experiment: Tested for cytotoxic activity against colon cancer KM20L2 cell line; in short: as §1
UACC-62 = experiment: Tested for cytotoxic activity against melanoma UACC-62 cell line; in short: as §1
SNB-78 = experiment: Tested for cytotoxic activity against CNS cancer SNB-78 cell line; in short: as §1
OVCAR-5 = experiment: Tested for cytotoxic activity against ovarian cancer OVCAR-5 cell line; in short: as §1
786-0 = experiment: Tested for cytotoxic activity against renal cancer 786-0 cell line; in short: as §1

CC(=O)OC1CCn2c1nc1c2C(=O)C(C)=C(N2CC2)C1=O (stereo not given)
LC50 (SK-MEL-2): 7.61 | LC50 (XF498): 7.09 | LC50 (HT-29): 6.03 | LC50 (CAKI-1): 5.53 | LC50 (KM12): 7.02 | LC50 (NCI-H226): 7.09 | LC50 (SK-MEL-5): <8 | LC50 (COLO 205): 4.82 | LC50 (MOLT-4): >4 | LC50 (HOP-18): 6.64 | LC50 (U-251): 6.53 | LC50 (SF-268): 5.67 | LC50 (M19-MEL): 5.12 | LC50 (UO-31): <8 | LC50 (IGROV-1): 5.85 | LC50 (HOP-92): 5.14 | LC50 (OVCAR-4): 7.19 | LC50 (LOX IMVI): <8 | LC50 (DLD-1): 7.66 | LC50 (NCI-H522): <8 | LC50 (OVCAR-3): 6.34 | LC50 (TK-10): 6.06 | LC50 (UACC-257): 6.71 | LC50 (A549): 5.44 | LC50 (OVCAR-8): 7.09 | LC50 (NCI-H322M): 6.63 | LC50 (CCRF-CEM): >4 | LC50 (LXFL 529): 7.33 | LC50 (SF-295): 6.47 | LC50 (SF-539): 7.89 | LC50 (Malme-3M): 7.26 | LC50 (SNB-75): 7.56 | LC50 (HOP-62): <8 | LC50 (DMS-114): >4 | LC50 (RXF 393): <8 | LC50 (M14): <8 | LC50 (ACHN): 6.53 | LC50 (NCI-H23): <8 | LC50 (SK-OV-3): 6.36 | LC50 (SNB-19): 6.54 | LC50 (SN12C): 7.12 | LC50 (SK-MEL-28): 7.59 | LC50 (EKVX): 6.55 | LC50 (K562): >4 | LC50 (SW-620): 6.22 | LC50 (KM-20L2): 6.64 | LC50 (UACC-62): <8 | LC50 (SNB-78): 5.39 | LC50 (OVCAR-5): 6.53 | LC50 (786-0): 7.36
